Experimental data as given in ChEMBL document CHEMBL3414546, “Design, synthesis and structure-activity relationship of oxazolidinone derivatives containing novel S4 ligand as FXa inhibitors” (Eur J Med Chem, 2015).
Converted amounts (≈) assume the structure as drawn.

Assays:
[1] = target: T1, Coagulation factor X (Homo sapiens, UniProt P00742); assay: Inhibition of human F10a using S-2765 as substrate at 0.1 uM after 45 mins by spectra max analysis relative to control
Method in brief: (§1)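 Purified human FXa (10 ng) was used with chromogenic substrate S-2765 at 500 µM in 50 mM Tris-HCl pH 7.5, […], 1 mM CaCl2 and 2.5% DMSO (final). Compound was incubated for 45 min at 37 °C, and absorbance was read at 405 nm. Percent inhibition came from reaction velocity versus DMSO control. IC50 was taken from a plot of inhibition against concentration.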

[2] = target: T1, Coagulation factor X; assay: Inhibition of F10a in human plasma assessed as doubling of activated partial thromboplastin time
Method in brief: (§2)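 Plasma came from human volunteer or rabbit blood anticoagulated with 3.8% sodium citrate and centrifuged at 2000 g for 10 min. The DMSO stock was serially diluted in plasma. Clotting time was measured on control plasma and on plasma with five to seven inhibitor concentrations. The concentration doubling clotting time was estimated from the concentration-response curve.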

[3] = target: T2, Coagulation factor X (Oryctolagus cuniculus, UniProt O19045); assay: Inhibition of F10a in rabbit plasma assessed as doubling of activated partial thromboplastin time; method in brief: as §2
T2 sequence (O19045 whole entry): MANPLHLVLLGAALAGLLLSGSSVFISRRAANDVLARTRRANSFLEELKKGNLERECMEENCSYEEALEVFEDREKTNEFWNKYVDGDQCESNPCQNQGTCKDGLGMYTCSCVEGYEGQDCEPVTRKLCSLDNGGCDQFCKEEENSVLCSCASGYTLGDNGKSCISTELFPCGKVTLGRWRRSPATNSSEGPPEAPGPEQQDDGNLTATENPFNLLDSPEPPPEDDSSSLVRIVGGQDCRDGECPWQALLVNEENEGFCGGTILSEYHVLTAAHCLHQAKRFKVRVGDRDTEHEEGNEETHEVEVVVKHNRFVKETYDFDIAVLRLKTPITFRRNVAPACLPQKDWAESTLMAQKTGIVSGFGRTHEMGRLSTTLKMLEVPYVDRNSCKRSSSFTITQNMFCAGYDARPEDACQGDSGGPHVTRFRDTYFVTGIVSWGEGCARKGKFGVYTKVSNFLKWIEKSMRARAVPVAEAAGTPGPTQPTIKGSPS

[4] = target: T1, Coagulation factor X; assay: Inhibition of F10a in human plasma assessed as doubling of prothombin time
Method in brief: (§3)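 Citrated (3.8% sodium citrate) blood from healthy human volunteers or rabbit was spun at 2000 g for 10 min. The DMSO stock was diluted in plasma, 5–7 inhibitor concentrations were tested, and prothrombin time was read with Thromborel-S on an automated temperature-controlled coagulometer in duplicate. PTCT2 (the concentration doubling clotting time) came from regression of the concentration-response curve.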

[5] = target: T2, Coagulation factor X; assay: Inhibition of F10a in rabbit plasma assessed as doubling of prothombin time; method in brief: as §3
[6] = target: T1, Coagulation factor X; assay: Inhibition of human F10a using S-2765 as substrate after 45 mins by spectra max analysis; method in brief: as §1
[7] = Solubility of the compound by Chinese pharmacopoeia 2010 edition of the second collection method; assay type: physicochemical

T1 sequence (P00742 41-179 limits assumed): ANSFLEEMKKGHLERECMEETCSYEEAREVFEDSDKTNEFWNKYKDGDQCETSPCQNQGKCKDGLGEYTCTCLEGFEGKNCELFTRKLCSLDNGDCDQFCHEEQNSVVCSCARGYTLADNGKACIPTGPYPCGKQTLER
T1 sequence (P00742 235-488 limits assumed): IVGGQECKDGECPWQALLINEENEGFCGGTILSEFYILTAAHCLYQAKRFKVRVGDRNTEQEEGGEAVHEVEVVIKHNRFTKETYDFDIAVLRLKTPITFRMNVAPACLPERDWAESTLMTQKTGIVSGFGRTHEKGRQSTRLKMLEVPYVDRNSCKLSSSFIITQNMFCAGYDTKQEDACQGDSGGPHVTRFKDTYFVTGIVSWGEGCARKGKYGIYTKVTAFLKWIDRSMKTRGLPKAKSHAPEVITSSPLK

| SMILES | inhibition [1] [%] | IC50 [2] [nM] | IC50 [3] [nM] | IC50 [4] [nM] | IC50 [5] [nM] | IC50 [6] [nM] | solubility [7] [µg/mL] |
| --- | --- | --- | --- | --- | --- | --- | --- |
| O=C(NC[C@H]1CN(c2ccc(-c3nc(CN4CCCCC4)cs3)cc2)C(=O)O1)c1ccc(Cl)s1 | 72 | 2950 | 3460 | 2720 | 3120 |  |  |
| CCN(CC)Cc1cc2ccccc2n1-c1ccc(N2C[C@H](CNC(=O)c3ccc(Cl)s3)OC2=O)cc1 | 61 | 5450 | 6110 | 5320 | 6020 |  |  |
| CCNCc1csc(-c2ccc(N3C[C@H](CNC(=O)c4ccc(Cl)s4)OC3=O)cc2)n1 | 93 | 790 | 1160 | 650 | 890 |  |  |
| CCN(CC)Cc1cccn1-c1ccc(N2C[C@H](CNC(=O)c3ccc(Cl)s3)OC2=O)cc1 | 100 | 300 | 750 | 150 | 460 | 2.01 | 6.9 (≈ 14.2 µM) |
| O=C(NC[C@H]1CN(c2ccc(-n3cccc3CN3CCCCC3)cc2)C(=O)O1)c1ccc(Cl)s1 | 82 | 2850 | 3230 | 2620 | 2890 |  |  |
| CN1CCN(Cc2cccn2-c2ccc(N3C[C@H](CNC(=O)c4ccc(Cl)s4)OC3=O)cc2)CC1 | 71 | 4010 | 4140 | 3800 | 3900 |  |  |
| CN(C)Cc1cccn1-c1ccc(N2C[C@H](CNC(=O)c3ccc(Cl)s3)OC2=O)cc1 | 98 | 1200 | 1390 | 610 | 780 | 7.24 |  |
| CC1CCN(Cc2cc3ccccc3n2-c2ccc(N3C[C@H](CNC(=O)c4ccc(Cl)s4)OC3=O)cc2)CC1 | 56 | 11900 | 13100 | 10500 | 12100 |  |  |
| O=C(NC[C@H]1CN(c2ccc(-n3c(CN4CCOCC4)cc4ccccc43)cc2)C(=O)O1)c1ccc(Cl)s1 | 58 | 11200 |  | 10100 | 11100 |  | 25.8 (≈ 46.8 µM) |
| O=C(NC[C@H]1CN(c2ccc(-c3nc(CN4CCOCC4)cs3)cc2)C(=O)O1)c1ccc(Cl)s1 | 62 | 3810 | 4790 | 3600 | 4060 |  |  |
| O=C(NC[C@H]1CN(c2ccc(N3CCOCC3=O)cc2)C(=O)O1)c1ccc(Cl)s1 [RIVAROXABAN] | 100 |  | 860 |  | 510 |  |  |
| CC1CCN(Cc2cccn2-c2ccc(N3C[C@H](CNC(=O)c4ccc(Cl)s4)OC3=O)cc2)CC1 | 70 | 3530 | 3780 | 3220 | 3450 |  |  |
| O=C(NC[C@H]1CN(c2cc(F)c(-n3cccc3CN3CCCC3)c(F)c2)C(=O)O1)c1ccc(Cl)s1 | 73 | 3060 | 3670 | 2790 | 2980 |  | 20.4 (≈ 39.2 µM) |
| CC1CCN(Cc2csc(-c3ccc(N4C[C@H](CNC(=O)c5ccc(Cl)s5)OC4=O)cc3)n2)CC1 | 68 | 3390 | 4020 | 3030 | 3780 |  |  |
| CN(C)Cc1csc(-c2ccc(N3C[C@H](CNC(=O)c4ccc(Cl)s4)OC3=O)cc2)n1 | 91 | 980 | 1240 | 870 | 920 |  |  |
| CN(C)Cc1cccn1-c1ccc(N2C[C@H](CNC(=O)c3ccc(Cl)s3)OC2=O)cc1F | 90 | 1330 | 1580 | 650 | 910 | 6.58 | 10.2 (≈ 21.4 µM) |
| CN(C)Cc1cccn1-c1cc(F)c(N2C[C@H](CNC(=O)c3ccc(Cl)s3)OC2=O)c(F)c1 | 88 | 2310 | 2560 | 1830 | 1980 |  |  |
| O=C(NC[C@H]1CN(c2ccc(-n3c(CN4CCCCC4)cc4ccccc43)cc2)C(=O)O1)c1ccc(Cl)s1 | 52 |  |  | 11000 | 11500 |  |  |
| O=C(NC[C@H]1CN(c2ccc(-n3cccc3CN3CCCC3)cc2)C(=O)O1)c1ccc(Cl)s1 | 89 | 1710 | 1980 | 1420 | 1580 |  |  |
| CCN(CC)Cc1csc(-c2ccc(N3C[C@H](CNC(=O)c4ccc(Cl)s4)OC3=O)cc2)n1 | 100 | 820 | 1030 | 510 | 720 | 9.46 |  |
| O=C(NC[C@H]1CN(c2ccc(-c3nc(CN4CCCC4)cs3)cc2)C(=O)O1)c1ccc(Cl)s1 | 79 | 2710 | 3040 | 2420 | 2780 |  |  |
| CN1CCN(Cc2csc(-c3ccc(N4C[C@H](CNC(=O)c5ccc(Cl)s5)OC4=O)cc3)n2)CC1 | 56 | 4120 | 5120 | 3850 | 4230 |  | 33.2 (≈ 62.4 µM) |
| O=C(NC[C@H]1CN(c2ccc(-n3cccc3CN3CCC3)cc2)C(=O)O1)c1ccc(Cl)s1 | 92 | 1310 | 1520 | 700 | 810 |  |  |
| CN(C)Cc1cc2ccccc2n1-c1ccc(N2C[C@H](CNC(=O)c3ccc(Cl)s3)OC2=O)cc1 | 69 | 6020 | 6230 | 5780 | 5920 |  |  |
| CNCc1csc(-c2ccc(N3C[C@H](CNC(=O)c4ccc(Cl)s4)OC3=O)cc2)n1 | 89 | 1870 | 1910 | 1650 | 1660 |  |  |
| CN1CCN(Cc2cc3ccccc3n2-c2ccc(N3C[C@H](CNC(=O)c4ccc(Cl)s4)OC3=O)cc2)CC1 | 45 |  |  | 11300 | 13300 |  |  |
| O=C(NC[C@H]1CN(c2ccc(-n3cccc3CN3CCOCC3)cc2)C(=O)O1)c1ccc(Cl)s1 | 76 | 3310 | 3520 | 2930 | 3190 |  |  |
